UHRF1 MBD2 ctr: blocks human UHRF1 binding to methylated DNA; UHRF1 binding to methylated oligo, TR-FRET; inhibition, % at 4.4 µM; hit rate 0.75% among 370,000; AID 687016;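 note: UHRF1 SRA domain binding a hemimethylated CpG hairpin DNA probe; 0% = median of test compound wells and 100% = reference inhibitor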
LEDGF integ inh: blocks HIV-1 LEDGF/p75-dependent DNA integration. TR-FRET IN-LEDGF/p75 DNA integration, Eu/Cy5. inhibition, % at 3.7 µM. hit rate 0.64% among 370,000. AID 743269;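 active = inhibition above the screen-wide mean plus 3 SD, cut at about 13% in these data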;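 note: signal is the Cy5 over europium emission ratio at 671 and 618 nm; 0% = plate median of compound wells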
MBD2 DNA inh: MBD2-methylated oligo binding inhibition | Q9UBB5 | TR-FRET, MBD2 binding to methylated oligonucleotide | inhibition, % at 4.4 µM | hit rate 0.31% among 370,000; in the data active = inhibition above about 13%
TDP2 absorb: TDP2 (human) inhibition, absorbance primary screen; O95551; recombinant TDP2, T5PNP hydrolysis, p-nitrophenol absorbance 415 nm; inhibition, % at 12.8 µM; hit rate 0.34% among 370,000; AID 720702;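 active = inhibition above the mean of all tested compounds plus 3 SD, set per campaign, cut at about 25% in these data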;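 note: 0% = DMSO with enzyme and 100% = buffer with substrate but no TDP2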
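System – recombinant human TDP2 · Quantity – TDP2 enzyme at 120 nM final · Doses – single concentration, 12.8 µM nominal, with 1% DMSO · Incubation – 2 h at 37 °C · Measured by – epi absorbance of p-nitrophenol freed from T5PNP by hydrolysis · Read-out – % inhibition relative to enzyme-containing and enzyme-free wells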
CASP6 VEID inh: caspase-6 (human) enzyme inhibition; inhibition, % at 12.5 µM; purified caspase-6, Z-VEID-R110 cleavage fluorescence; hit rate 0.53% among 350,000; AID 686996; P55212;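 active = mean inhibition across replicates at least about 35%, with every replicate also reaching that limit, limit read from the data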;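 note: 0% = median of neutral control wells and 100% = no fluorescence left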
Target sequence (P55212 24-179 limits assumed): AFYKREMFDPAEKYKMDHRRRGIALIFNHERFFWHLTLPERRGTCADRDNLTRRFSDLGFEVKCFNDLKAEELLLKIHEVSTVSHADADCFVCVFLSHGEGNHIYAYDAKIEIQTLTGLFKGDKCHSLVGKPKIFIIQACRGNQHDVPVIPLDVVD
Target sequence (P55212 194-293 limits assumed): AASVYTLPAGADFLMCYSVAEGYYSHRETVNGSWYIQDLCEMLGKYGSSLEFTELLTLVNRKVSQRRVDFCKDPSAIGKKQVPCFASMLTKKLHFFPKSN
NSD2 inh: inhibitors of human histone methyltransferase NSD2 | hit rate 0.54% among 310,000 | NSD2 peptide methylation, AlphaScreen, 120 min | AID 743445 | inhibition, % at 12.5 µM | O96028; in the data active = inhibition above about 50%
UHRF1 DNA bind: UHRF1 methyl-oligo binding inhibition as MBD2 counter-screen; shares compounds with MBD2 DNA inh; hit rate 25% among 1,000; UHRF1 binding to methylated oligonucleotide, TR-FRET; inhibition, % at 4.4 µM;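 note: UHRF1 SRA domain binding a labeled hemimethylated CpG hairpin DNA; 0% = vehicle only and 100% = reference inhibitor with vehicle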
MBD2 confirm: MBD2-DBD methyl-DNA binding inhibition, TR-FRET confirmation | shares compounds with MBD2 DNA inh | TR-FRET MBD2-DBD binding to methylated oligonucleotide | inhibition, % at 4.4 µM | hit rate 26% among 1,000 | AID 720531; in the data active = inhibition above about 14%
* marks the source's active call; other numbers are inactive results; x = no result given. An excerpt weighted towards active compounds, which were near 1.9% of everything screened. Cut-off read from the data, not from the text of the source, unless noted: active = inhibition above about 21%; inactive = the rest.

SMILES	UHRF1 MBD2 ctr	LEDGF integ inh	MBD2 DNA inh	TDP2 absorb	CASP6 VEID inh	NSD2 inh	UHRF1 DNA bind	MBD2 confirm
CC(=O)Nc1sc2c(c1-c1nc3ccccc3s1)CCCNC2	-4	4	21*	6	x	7	10	32*
COC(C(=O)N1CCC(CCC(=O)Nc2ccccc2)CC1)c1ccccc1 (stereo not drawn)	27*	-3	15*	-16	1	31	4	4
CC(=O)c1cc(-c2ccc(F)cc2)n(CCC(=O)NC(C)(C)C)c1C	83*	15*	36*	-1	-1	-4	3	1
Cc1ccc(NC(=O)Cn2cc(C=O)c3ccccc32)cc1	-1	-1	0	-2	-2	-2	x	x
O=C(NC1CC1)C1CCN(S(=O)(=O)c2ccc(Cl)c([N+](=O)[O-])c2)CC1	5	-5	35*	4	3	5	7	3
O=C(C[C@H]1C[C@H]2c3cc(NC(=O)C4CCOCC4)ccc3O[C@H]2[C@@H](CO)O1)NCCc1ccccc1	x	x	x	x	-1	x	x	x
Cc1ccsc1C(=O)Nc1ccc(O)c(-c2nc3ccccc3s2)c1	-3	-5	1	-11	2	-5	x	x
CCS(=O)(=O)N[C@H]1CC[C@@H](CC(=O)Nc2ccc(-c3ccccc3)cc2)O[C@@H]1CO	x	x	x	x	1	x	x	x
Cc1ccc(CN(C)C[C@H]2OCc3cnnn3CCCC(=O)N([C@H](C)CO)C[C@H]2C)cc1	x	x	x	x	-2	x	x	x
Cc1nn(CCc2n[nH]c(=S)n2-c2ccc(F)cc2)c(C)c1[N+](=O)[O-]	0	-2	73*	3	x	-1	8	2
COc1cc(C(O)c2nc(-c3ccccc3)cs2)ccc1F (stereo not drawn)	-2	3	14*	9	3	-1	1	4
CC(C)NC(=O)Nc1ccc2c(c1)C(=O)N([C@@H](C)CO)C[C@@H](C)[C@H](CN(C)S(=O)(=O)c1ccc(Cl)cc1)OCCCC[C@@H](C)O2	x	x	x	x	-1	x	x	x
COc1ccc(NC(=O)N(C)C[C@@H]2OCCCC[C@H](C)Oc3ccc(NS(=O)(=O)c4ccc(Cl)cc4)cc3C(=O)N([C@@H](C)CO)C[C@@H]2C)cc1	x	x	x	x	1	x	x	x
Cc1ccc(CNC(=O)c2nnn(-c3cccc(C)c3)c2N)cc1	28*	10	15*	13	x	-5	6	2
Cc1cc(O)c(Sc2ncn[nH]2)cc1NS(=O)(=O)c1ccc(Cl)cc1	0	6	-5	0	5	0	x	x
CC1Cc2ccccc2N1S(=O)(=O)c1ccc2c(c1)n(C)c(=O)c(=O)n2C (stereo not drawn)	4	4	14*	-9	x	-3	1	4
CN1CCn2cnc(C(=O)Nc3ccc(CNC(=O)OC(C)(C)C)cc3)c2C1=O	25*	1	15*	-11	3	x	6	3
CCCNC(=O)N1CC2(CCN(CC3CCCCC3)CC2)c2c(n(C)c3cc(OC)ccc23)[C@@H]1CO	x	x	x	x	5	x	x	x
OCCCNc1c2ccccc2nc2ccccc12	28*	8	31*	-15	-2	-1	33*	34*
CCN(CC)CCN1C(=O)c2cccc3cc(N)cc(c23)C1=O	-3	3	14*	-8	-45	x	-1	8
O=C(N[C@@H]1C=C[C@@H](CC(=O)N2CCOCC2)O[C@@H]1CO)c1ccccn1	x	x	x	x	0	x	x	x
Cc1c(Cl)cnn1CC(=O)NC1C(=O)N2C(C(=O)O)=C(CSc3nnnn3C)CSC12 (stereo not drawn)	16	6	4	-8	x	0	x	x
COc1ccc(Cc2c[nH]c(=O)[nH]c2=O)cc1	24*	6	16*	-6	x	-2	2	5
CCOc1ccc(/C=N/NC(=O)c2cc(-c3ccco3)nc3ccccc23)cc1	-6	1	0	4	x	15	x	x

High-throughput results as filed in PubChem.
